From ChEMBL document CHEMBL1629487, “Synthesis and in vitro antimicrobial evaluation of novel fluoroquinolone derivatives” (2010)
Converted amounts (≈) assume the structure as drawn.

Key:
Proteus mirabilis = assay: Antimicrobial activity against Proteus mirabilis ATCC 7002 after 18 to 24 hrs by microbroth dilution method; type: functional
How it was run: (§1)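 Bacteria were cultured in Mueller Hinton broth in 96-well microtiter plates, and the suspensions were added to MHB containing varying concentrations of test compound. Plates were incubated at 37 °C for 18–24 h, then read visually with a reading mirror and spectrophotometrically at 450 nm. MIC was taken as the lowest concentration giving complete suppression of visible growth.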

Proteus vulgaris = assay: Antimicrobial activity against Proteus vulgaris ATCC 49132 after 18 to 24 hrs by microbroth dilution method; type: functional; how it was run: as §1
Salmonella paratyphi = assay: Antimicrobial activity against Salmonella paratyphi A ATCC 9150 after 18 to 24 hrs by microbroth dilution method; type: functional, Salmonella enterica subsp. enterica serovar Paratyphi A; conditions: Salmonella enterica
How it was run: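 Broth microdilution in 96-well plates; bacteria grown in Mueller Hinton broth with varying concentrations of test compound, incubated at 37 °C for 18–24 h. Plates read visually with a reading mirror and spectrophotometrically at 450 nm. MIC taken as lowest concentration giving complete suppression of visible growth.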

Shigella boydii = assay: Antimicrobial activity against Shigella boydii ATCC 9207 after 18 to 24 hrs by microbroth dilution method; type: functional; how it was run: as §1
Klebsiella pneumoniae = assay: Antimicrobial activity against Klebsiella pneumoniae ATCC 10031 after 18 to 24 hrs by microbroth dilution method; type: functional; how it was run: as §1
Streptococcus mitis = assay: Antimicrobial activity against Streptococcus mitis ATCC 6249 after 18 to 24 hrs by microbroth dilution method; type: functional; how it was run: as §1
Bacillus subtilis = assay: Antimicrobial activity against Bacillus subtilis ATCC 11774 after 18 to 24 hrs by microbroth dilution method; type: functional; how it was run: as §1
Vibrio parahaemolyticus = assay: Antimicrobial activity against Vibrio parahaemolyticus ATCC 17802 after 18 to 24 hrs by microbroth dilution method; type: functional; how it was run: as §1
Streptococcus salivarius = assay: Antimicrobial activity against Streptococcus salivarius ATCC 13419 after 18 to 24 hrs by microbroth dilution method; type: functional; how it was run: as §1
Vibrio alginolyticus = assay: Antimicrobial activity against Vibrio alginolyticus ATCC 17749 after 18 to 24 hrs by microbroth dilution method; type: functional; how it was run: as §1
Staphylococcus aureus = assay: Antimicrobial activity against Staphylococcus aureus ATCC 11632 after 18 to 24 hrs by microbroth dilution method; type: functional; how it was run: as §1
Pseudomonas aeruginosa = assay: Antimicrobial activity against Pseudomonas aeruginosa ATCC 10145 after 18 to 24 hrs by microbroth dilution method; type: functional; how it was run: as §1
Cryptococcus neoformans = assay: Antimicrobial activity against Cryptococcus neoformans ATCC 14116 after 18 to 24 hrs by microbroth dilution method; type: functional
How it was run: as §1, with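 “Fungal isolates” for “Bacteria”, “cultivated” for “cultured”, “Sabouraud's” for “Mueller Hinton”, “SDB” for “MHB”, “completely suppressing” for “giving complete suppression of”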

Aeromonas hydrophila = assay: Antimicrobial activity against Aeromonas hydrophila ATCC 7966 after 18 to 24 hrs by microbroth dilution method; type: functional; how it was run: as §1
Streptococcus sanguinis = assay: Antimicrobial activity against Streptococcus sanguinis ATCC 10556 after 18 to 24 hrs by microbroth dilution method; type: functional; how it was run: as §1
Candida albicans = assay: Antimicrobial activity against Candida albicans ATCC 90028 after 18 to 24 hrs by microbroth dilution method; type: functional
How it was run: as §1, with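 “Fungal isolates” for “Bacteria”, “cultivated” for “cultured”, “Sabouraud's” for “Mueller Hinton”, “SDB” for “MHB”, “completely suppressing” for “giving complete suppression of”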

## CCn1cc(C(=O)O)c(=O)c2cc(F)c(N3CCN(c4ccccc4C#N)CC3)c(F)c21
Proteus mirabilis
  MIC: 2.5 µg/mL (≈ 5.7 µM)
Proteus vulgaris
  MIC: 1 µg/mL (≈ 2.28 µM)
Salmonella paratyphi
  MIC: 1.5 µg/mL (≈ 3.42 µM)
Shigella boydii
  MIC: 2 µg/mL (≈ 4.56 µM)
Klebsiella pneumoniae
  MIC: 1 µg/mL (≈ 2.28 µM)
Streptococcus mitis
  MIC: 1.5 µg/mL (≈ 3.42 µM)
Bacillus subtilis
  MIC: 1.5 µg/mL (≈ 3.42 µM)
Vibrio parahaemolyticus
  MIC: 1.5 µg/mL (≈ 3.42 µM)
Streptococcus salivarius
  MIC: 2.5 µg/mL (≈ 5.7 µM)

## CCn1cc(C(=O)O)c(=O)c2cc(F)c(N3CCC(NC)CC3)c(F)c21
Proteus mirabilis
  MIC: 1.25 µg/mL (≈ 3.42 µM)
Proteus vulgaris
  MIC: 1.25 µg/mL (≈ 3.42 µM)
Salmonella paratyphi
  MIC: 5 µg/mL (≈ 13.7 µM)
Vibrio alginolyticus
  MIC: 2.5 µg/mL (≈ 6.84 µM)
Staphylococcus aureus
  MIC: 2.5 µg/mL (≈ 6.84 µM)
Pseudomonas aeruginosa
  MIC: 1 µg/mL (≈ 2.74 µM)
Shigella boydii
  MIC: 1 µg/mL (≈ 2.74 µM)
Cryptococcus neoformans
  MIC: 1.82 µg/mL (≈ 4.98 µM)
Klebsiella pneumoniae
  MIC: 5 µg/mL (≈ 13.7 µM)
Streptococcus mitis
  MIC: 2.5 µg/mL (≈ 6.84 µM)
Bacillus subtilis
  MIC: 1.25 µg/mL (≈ 3.42 µM)
Aeromonas hydrophila
  MIC: 2 µg/mL (≈ 5.47 µM)
Streptococcus sanguinis
  MIC: 2 µg/mL (≈ 5.47 µM)
Vibrio parahaemolyticus
  MIC: 0.5 µg/mL (≈ 1.37 µM)
Streptococcus salivarius
  MIC: 2.5 µg/mL (≈ 6.84 µM)

## CCn1cc(C(=O)O)c(=O)c2cc(F)c(N3CCNCC3)cc21 [NORFLOXACIN]
Cryptococcus neoformans
  MIC: 4.88 µg/mL (≈ 15.3 µM)
Candida albicans
  MIC: 312 µg/mL (≈ 979 µM)

## CCn1cc(C(=O)O)c(=O)c2cc(F)c(N3CCC(Br)CC3)c(F)c21
Proteus mirabilis
  MIC: 5 µg/mL (≈ 12 µM)
Proteus vulgaris
  MIC: 2.5 µg/mL (≈ 6.02 µM)
Staphylococcus aureus
  MIC: 5 µg/mL (≈ 12 µM)
Shigella boydii
  MIC: 1 µg/mL (≈ 2.41 µM)
Cryptococcus neoformans
  MIC: 1.03 µg/mL (≈ 2.48 µM)
Klebsiella pneumoniae
  MIC: 5 µg/mL (≈ 12 µM)
Streptococcus mitis
  MIC: 1 µg/mL (≈ 2.41 µM)
Bacillus subtilis
  MIC: 2.5 µg/mL (≈ 6.02 µM)
Candida albicans
  MIC: 415 µg/mL (≈ 999 µM)
Aeromonas hydrophila
  MIC: 1.5 µg/mL (≈ 3.61 µM)
Vibrio parahaemolyticus
  MIC: 5 µg/mL (≈ 12 µM)
Streptococcus salivarius
  MIC: 2.5 µg/mL (≈ 6.02 µM)

## CCn1cc(C(=O)O)c(=O)c2cc(F)c(N3CCN(c4ccccc4F)CC3)c(F)c21
Proteus mirabilis
  MIC: 5 µg/mL (≈ 11.6 µM)
Proteus vulgaris
  MIC: 2.5 µg/mL (≈ 5.79 µM)
Shigella boydii
  MIC: 2 µg/mL (≈ 4.64 µM)
Klebsiella pneumoniae
  MIC: 1.5 µg/mL (≈ 3.48 µM)
Streptococcus mitis
  MIC: 1.5 µg/mL (≈ 3.48 µM)
Bacillus subtilis
  MIC: 1.25 µg/mL (≈ 2.9 µM)
Aeromonas hydrophila
  MIC: 1.5 µg/mL (≈ 3.48 µM)
Vibrio parahaemolyticus
  MIC: 1.5 µg/mL (≈ 3.48 µM)
Streptococcus salivarius
  MIC: 1 µg/mL (≈ 2.32 µM)

## O=C(O)c1cn(C2CC2)c2cc(N3CCNCC3)c(F)cc2c1=O [CIPROFLOXACIN]
Proteus mirabilis
  MIC: 6 µg/mL (≈ 18.1 µM)
Proteus vulgaris
  MIC: 3 µg/mL (≈ 9.05 µM)
Salmonella paratyphi
  MIC: 4 µg/mL (≈ 12.1 µM)
Vibrio alginolyticus
  MIC: 2 µg/mL (≈ 6.04 µM)
Staphylococcus aureus
  MIC: 1 µg/mL (≈ 3.02 µM)
Shigella boydii
  MIC: 2.5 µg/mL (≈ 7.54 µM)
Klebsiella pneumoniae
  MIC: 1.5 µg/mL (≈ 4.53 µM)
Streptococcus mitis
  MIC: 2.5 µg/mL (≈ 7.54 µM)
Bacillus subtilis
  MIC: 1.5 µg/mL (≈ 4.53 µM)
Aeromonas hydrophila
  MIC: 3 µg/mL (≈ 9.05 µM)
Streptococcus sanguinis
  MIC: 4 µg/mL (≈ 12.1 µM)
Vibrio parahaemolyticus
  MIC: 8 µg/mL (≈ 24.1 µM)
Streptococcus salivarius
  MIC: 1.5 µg/mL (≈ 4.53 µM)

## CCn1cc(C(=O)O)c(=O)c2cc(F)c(N3CCC(CO)CC3)c(F)c21
Proteus mirabilis
  MIC: 1.25 µg/mL (≈ 3.41 µM)
Proteus vulgaris
  MIC: 1.25 µg/mL (≈ 3.41 µM)
Salmonella paratyphi
  MIC: 5 µg/mL (≈ 13.6 µM)
Vibrio alginolyticus
  MIC: 1 µg/mL (≈ 2.73 µM)
Staphylococcus aureus
  MIC: 1.25 µg/mL (≈ 3.41 µM)
Pseudomonas aeruginosa
  MIC: 1.5 µg/mL (≈ 4.09 µM)
Shigella boydii
  MIC: 0.5 µg/mL (≈ 1.36 µM)
Cryptococcus neoformans
  MIC: 4.19 µg/mL (≈ 11.4 µM)
Klebsiella pneumoniae
  MIC: 2.5 µg/mL (≈ 6.82 µM)
Streptococcus mitis
  MIC: 2.5 µg/mL (≈ 6.82 µM)
Bacillus subtilis
  MIC: 1 µg/mL (≈ 2.73 µM)
Candida albicans
  MIC: 183 µg/mL (≈ 500 µM)
Aeromonas hydrophila
  MIC: 1 µg/mL (≈ 2.73 µM)
Streptococcus sanguinis
  MIC: 2 µg/mL (≈ 5.46 µM)
Vibrio parahaemolyticus
  MIC: 1.25 µg/mL (≈ 3.41 µM)
Streptococcus salivarius
  MIC: 1.25 µg/mL (≈ 3.41 µM)

## CCn1cc(C(=O)O)c(=O)c2cc(F)c(N3CCN(c4cccc(Cl)c4Cl)CC3)c(F)c21
Proteus mirabilis
  MIC: 5 µg/mL (≈ 10.4 µM)
Proteus vulgaris
  MIC: 2.5 µg/mL (≈ 5.18 µM)
Salmonella paratyphi
  MIC: 5 µg/mL (≈ 10.4 µM)
Vibrio alginolyticus
  MIC: 1 µg/mL (≈ 2.07 µM)
Staphylococcus aureus
  MIC: 1 µg/mL (≈ 2.07 µM)
Shigella boydii
  MIC: 1 µg/mL (≈ 2.07 µM)
Cryptococcus neoformans
  MIC: 2.17 µg/mL (≈ 4.5 µM)
Klebsiella pneumoniae
  MIC: 1.25 µg/mL (≈ 2.59 µM)
Streptococcus mitis
  MIC: 5 µg/mL (≈ 10.4 µM)
Bacillus subtilis
  MIC: 5 µg/mL (≈ 10.4 µM)
Candida albicans
  MIC: 108 µg/mL (≈ 224 µM)
Aeromonas hydrophila
  MIC: 0.5 µg/mL (≈ 1.04 µM)
Vibrio parahaemolyticus
  MIC: 1.25 µg/mL (≈ 2.59 µM)
Streptococcus salivarius
  MIC: 2.5 µg/mL (≈ 5.18 µM)

## CCn1cc(C(=O)O)c(=O)c2cc(F)c(N3CCN(c4ccccc4)CC3)c(F)c21
Proteus mirabilis
  MIC: 1.5 µg/mL (≈ 3.63 µM)
Proteus vulgaris
  MIC: 1.5 µg/mL (≈ 3.63 µM)
Staphylococcus aureus
  MIC: 1 µg/mL (≈ 2.42 µM)
Klebsiella pneumoniae
  MIC: 2 µg/mL (≈ 4.84 µM)
Streptococcus mitis
  MIC: 1.5 µg/mL (≈ 3.63 µM)
Bacillus subtilis
  MIC: 5 µg/mL (≈ 12.1 µM)
Candida albicans
  MIC: 413 µg/mL (≈ 1000 µM)
Streptococcus salivarius
  MIC: 1 µg/mL (≈ 2.42 µM)

## CCn1cc(C(=O)O)c(=O)c2cc(F)c(N3CCC(C)CC3)c(F)c21
Proteus mirabilis
  MIC: 2.5 µg/mL (≈ 7.14 µM)
Proteus vulgaris
  MIC: 1 µg/mL (≈ 2.85 µM)
Klebsiella pneumoniae
  MIC: 1.5 µg/mL (≈ 4.28 µM)
Streptococcus mitis
  MIC: 1 µg/mL (≈ 2.85 µM)
Bacillus subtilis
  MIC: 5 µg/mL (≈ 14.3 µM)
Vibrio parahaemolyticus
  MIC: 1.5 µg/mL (≈ 4.28 µM)
Streptococcus salivarius
  MIC: 2.5 µg/mL (≈ 7.14 µM)

## CCn1cc(C(=O)O)c(=O)c2cc(F)c(N3CCN(c4ccc(F)cc4)CC3)c(F)c21
Proteus mirabilis
  MIC: 1.25 µg/mL (≈ 2.9 µM)
Proteus vulgaris
  MIC: 2.5 µg/mL (≈ 5.79 µM)
Shigella boydii
  MIC: 2 µg/mL (≈ 4.64 µM)
Klebsiella pneumoniae
  MIC: 1.5 µg/mL (≈ 3.48 µM)
Streptococcus mitis
  MIC: 1.5 µg/mL (≈ 3.48 µM)
Bacillus subtilis
  MIC: 2.5 µg/mL (≈ 5.79 µM)
Vibrio parahaemolyticus
  MIC: 1.5 µg/mL (≈ 3.48 µM)
Streptococcus salivarius
  MIC: 1.5 µg/mL (≈ 3.48 µM)

## CCn1cc(C(=O)O)c(=O)c2cc(F)c(N3CCC(N4CCCCC4)CC3)c(F)c21
Proteus mirabilis
  MIC: 1.25 µg/mL (≈ 2.98 µM)
Proteus vulgaris
  MIC: 1.25 µg/mL (≈ 2.98 µM)
Salmonella paratyphi
  MIC: 1 µg/mL (≈ 2.38 µM)
Staphylococcus aureus
  MIC: 2.5 µg/mL (≈ 5.96 µM)
Shigella boydii
  MIC: 1 µg/mL (≈ 2.38 µM)
Klebsiella pneumoniae
  MIC: 2.5 µg/mL (≈ 5.96 µM)
Streptococcus mitis
  MIC: 2.5 µg/mL (≈ 5.96 µM)
Aeromonas hydrophila
  MIC: 0.5 µg/mL (≈ 1.19 µM)
Vibrio parahaemolyticus
  MIC: 2.5 µg/mL (≈ 5.96 µM)
Streptococcus salivarius
  MIC: 2.5 µg/mL (≈ 5.96 µM)

## CCn1cc(C(=O)O)c(=O)c2cc(F)c(N3CCN(Cc4ccccc4)CC3)c(F)c21
Proteus mirabilis
  MIC: 1.5 µg/mL (≈ 3.51 µM)
Salmonella paratyphi
  MIC: 1 µg/mL (≈ 2.34 µM)
Shigella boydii
  MIC: 1.5 µg/mL (≈ 3.51 µM)
Klebsiella pneumoniae
  MIC: 1 µg/mL (≈ 2.34 µM)
Streptococcus mitis
  MIC: 1.5 µg/mL (≈ 3.51 µM)
Aeromonas hydrophila
  MIC: 1.5 µg/mL (≈ 3.51 µM)
Vibrio parahaemolyticus
  MIC: 1.5 µg/mL (≈ 3.51 µM)
Streptococcus salivarius
  MIC: 2.5 µg/mL (≈ 5.85 µM)
